This is an account of results in ChEMBL document CHEMBL1629577, “Activity of T-705 in a hamster model of yellow fever virus infection in comparison with that of a chemically related compound, T-1106” (Antimicrob Agents Chemother, 2009).

The source made the active and inactive calls. No cut-off for these calls is given here.

Assay [1] has as its system Yellow fever virus. The assay can be described thus: Antiviral activity against 10^2 CCID50 Yellow fever virus Jimenez infected in syrian golden hamster assessed as mean day of death […] at 400 mg/kg/day, po administered twice daily for 8 days started 3 day post infection. Format: functional.
For assay [2], the system named is Yellow fever virus. The assay can be described thus: Antiviral activity against 10^2 CCID50 Yellow fever virus Jimenez infected in syrian golden hamster assessed as serum ALT level at 400 mg/kg/day, po administered daily for days started 4 day post viral challenge. Format: functional.
The test system of assay [3] is Yellow fever virus. The assay can be described thus: Antiviral activity against 10^2 CCID50 Yellow fever virus Jimenez infected in syrian golden hamster assessed as serum AST level in surviving animals at 400 mg/kg/day, po administered 5 days post viral infection. Format: functional.
In assay [4] the test system is Yellow fever virus. The assay can be described thus: Antiviral activity against 10^2 CCID50 Yellow fever virus Jimenez infected in syrian golden hamster assessed as serum AST level in non surviving animals at 400 mg/kg/day, po administered 4 days post viral infection. Format: functional.
The test system of assay [5] is Yellow fever virus. Nature of the assay: Antiviral activity against 10^2 CCID50 Yellow fever virus Jimenez infected in syrian golden hamster assessed as serum AST level in non surviving animals at 400 mg/kg/day, po administered 5 days post viral infection. Format: functional.
The test system of assay [6] is Yellow fever virus. The assay can be described thus: Antiviral activity against 10^2 CCID50 Yellow fever virus Jimenez infected in syrian golden hamster assessed as serum survival of animal at 200 mg/kg/day, po administered twice daily for 8 days started 4 hrs prior to viral infection. Type of assay: functional, organism-based.
For assay [7], the system named is Yellow fever virus. Nature of the assay: Antiviral activity against Yellow fever virus 17D infected in African green monkey Vero cells assessed as reduction in virus yield. Format: functional. The procedure, abridged:
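Virus yield reduction in Vero cells infected with YFV 17D after compound exposure, with progeny virus titred by CCID50. The EC90 was averaged over separate experiments.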

For assay [8], the system named is Yellow fever virus. The assay can be described thus: Antiviral activity against 10^2 CCID50 Yellow fever virus Jimenez infected in syrian golden hamster assessed as serum ALT level in surviving animals at 400 mg/kg/day, po administered 4 days post viral infection. Format: functional.
In assay [9] the test system is Yellow fever virus. The assay can be described thus: Antiviral activity against Yellow fever virus 17D infected in African green monkey Vero cells assessed as inhibition of virus induced cytopathic effect by luciferase reporter gene assay. Type of assay: functional, cell-based.
The subject of assay [10] is Yellow fever virus. The assay can be described thus: Antiviral activity against 10^2 CCID50 Yellow fever virus Jimenez infected in syrian golden hamster assessed as mean day of death […] at 400 mg/kg/day, po administered twice daily for 8 days started 5 day post infection. Format: functional.
Assay [11] concerns Yellow fever virus. Nature of the assay: Antiviral activity against 10^2 CCID50 Yellow fever virus Jimenez infected in syrian golden hamster assessed as serum AST level at 400 mg/kg/day, po administered daily for days started 5 day post viral challenge. Type of assay: functional.
In assay [12] the test system is Yellow fever virus. The assay can be described thus: Antiviral activity against 10^2 CCID50 Yellow fever virus Jimenez infected in syrian golden hamster assessed as serum AST level at 10 mg/kg/day, po administered twice daily for 8 days started 4 hrs prior to viral infection. Format: functional, organism-based.
The subject of assay [13] is Yellow fever virus. The assay can be described thus: Antiviral activity against 10^2 CCID50 Yellow fever virus Jimenez infected in syrian golden hamster assessed as mean day of death […] at 100 mg/kg/day, po administered twice daily for 8 days started 4 hrs prior to viral infection relative to control. Type of assay: functional.
For assay [14], the system named is Yellow fever virus. Nature of the assay: Antiviral activity against 10^2 CCID50 Yellow fever virus Jimenez infected in syrian golden hamster assessed as serum survival of animal at 100 mg/kg/day, po administered twice daily for 8 days started 4 hrs prior to viral infection. Type of assay: functional, organism-based.

A word on the EC90: it is the concentration needed for an effect of 90%. As usually defined, the EC50 is the concentration giving half of the maximal effect. Take `NC(=O)c1nc(F)cnc1O` [FAVIPIRAVIR]: the Time in assay [1] was 7 days; in assay [10] it was 6.8 days; in [13], 7.1 days. Further, the Activity in assay [2] is recorded as 115 IU/L; in assay [3], 153 IU/L; in [4] it was 189 IU/L; in assay [5], 285 IU/L; in assay [8] it was 77 IU/L; in assay [11], 212 IU/L. The outcome in assay [6] was Active. In [7], the EC90 came out at 330 µM. Moreover, the EC50 in [9] worked out at 270 µM. In addition, the result in [12] and in [14] was inactive.
